Compound activity as filed in PubChem BioAssay.
FLuc inh counter: counter-screen for luciferase assay inhibitors: firefly luciferase inhibition; 200,000 compounds, 1.5% hits; ATPLite firefly luciferase biochemical luminescence, 10 min; inhibition, % at 10 µM; P08659;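 active means inhibition above about 50% when tested at 10 µM, limit read from the data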
Target sequence (P08659 whole entry, looked up): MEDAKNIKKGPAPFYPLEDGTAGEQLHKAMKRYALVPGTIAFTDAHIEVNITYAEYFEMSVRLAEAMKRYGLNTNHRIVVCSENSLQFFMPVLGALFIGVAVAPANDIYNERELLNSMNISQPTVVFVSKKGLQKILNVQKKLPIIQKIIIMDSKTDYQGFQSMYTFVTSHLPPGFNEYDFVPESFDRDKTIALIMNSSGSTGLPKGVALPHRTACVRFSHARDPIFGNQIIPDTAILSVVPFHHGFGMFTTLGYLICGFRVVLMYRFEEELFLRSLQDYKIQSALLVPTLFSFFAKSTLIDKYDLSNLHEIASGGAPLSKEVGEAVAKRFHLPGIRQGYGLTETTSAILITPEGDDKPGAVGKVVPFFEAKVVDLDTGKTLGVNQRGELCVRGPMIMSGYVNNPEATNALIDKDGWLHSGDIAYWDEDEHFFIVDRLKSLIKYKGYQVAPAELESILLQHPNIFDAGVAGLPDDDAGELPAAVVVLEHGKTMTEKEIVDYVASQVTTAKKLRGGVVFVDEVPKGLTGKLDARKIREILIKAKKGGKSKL
STAT1 act: activators of IFN-gamma induced STAT1 signaling; AID 932; activation (% of control), % at 5.5 µM; NIH 3T3 STAT1-luciferase reporter, luminescence; 100% = IFN-gamma alone, no compound; 200,000 compounds, 2.6% hits;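 active means activation above the screen-wide mean activation plus 3 SD, cut at about 130% in these data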;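 further: raw ratio to IFN-gamma control signal so 100% means no change and 0% no light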
NF-kB neuron act: compounds increasing NF-kB expression in human neuronal cells; NF-kB reporter expression; hits give high values; fold change at 12.5 µM; 190,000 compounds, 1.6% hits; AID 1239; in the data active means fold change above about 3.3
FLuc stim CS: firefly luciferase counter-screen for stimulation assays. ATPlite luciferase biochemical, luminescence, 10 min; 0 = ATP-free wells, 1 = DMSO control. 200,000 tested, under 10 active. activation factor at 10 µM;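 active means luciferase activation factor, scaled between plate controls, of at least 2 with compound at 10 µM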
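Assay system: Luciferase/luciferin reagent mix; Medium: PBS as buffer for the ATP substrate; Dosing: test compounds dosed from 2 mM stocks in 100% DMSO; Times: 10 min, room temperature; Signal: luminescence from luciferase reaction; Read-out: luciferase activation; Controls: No-ATP low control, compound-free enzyme-plus-ATP high control.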
APP 5'UTR act: APP 5'UTR luciferase reporter activation | SH-SY5Y APP 5'UTR luciferase reporter, luminescence; zero percent = DMSO vehicle wells | activation, % at 2 µM | 190,000 compounds, 1% hits | AID 1276;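 active means activation above a set limit, based on mean plus 3 SD of controls, cut at about 140% in these data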
An asterisk follows results filed as active; · = no result given. In the library only some 4.1% were active in any assay of this set; here they are far more common.

SMILES	FLuc inh counter	STAT1 act	NF-kB neuron act	FLuc stim CS	APP 5'UTR act
O=c1oc(Nc2cccc(F)c2)nc2ccccc12	2	112	2.2	1	68
N/C(=N\OC(=O)c1ccc(Cl)c([N+](=O)[O-])c1)c1ccccn1	26	99	1.8	0.7	25
CN1C2C=C3C(C#N)=C(N)C(C#N)(C#N)[C@@H](c4cccs4)C3C1CC2 (stereo partly drawn)	-2	103	4.4*	1	-3
O=C(CN1CCN(C(=O)c2c(F)cccc2F)CC1)Nc1ccccc1F	-4	100	0.87	1	-8
O=C(Cn1c2ccc(F)cc2c2nc3n(c(=O)c21)CCS3)Nc1ccccc1F	-4	87	1.2	1	27
COc1cc(/C=N/NC(=O)c2ccc(CSc3nc4ccccc4[nH]3)cc2)ccc1O	-6	107	0.57	1.1	-14
COc1cc(/C=N/N2C(=O)c3ccccc3C2=O)ccc1O	57*	93	1.1	0.4	6
Cc1cccn2cc(-c3ccc(F)cc3)nc12	59*	130*	5.8*	0.4	128
O=C(Nc1cnc2ccccc2c1)c1cccnc1	11	134*	3.6*	0.9	106
CCOc1ccc(-c2cc(C(=O)N3CCN(c4ccccn4)CC3)c3ccccc3n2)cc1	90*	116	1.3	0.1	36
O=C(Nc1ccc2c(c1)OCO2)c1cc(C2CC2)on1	47	146*	3.9*	0.5	61
O=C(O)c1cc(-c2ccc3c(c2)OCCO3)n[nH]1	40	101	0.99	0.6	6
CSc1ccc(/C=N/n2c(C)nnc2C)cc1	-9	88	1.2	1.1	-10
Cc1ccc(N=Cc2c(O)[nH]c3ccccc23)c([N+](=O)[O-])c1	12	131*	1	0.9	160*
CC(OC(=O)c1cccc(NS(C)(=O)=O)c1)C(=O)Nc1ccc(N2CCOCC2)cc1 (stereo not drawn)	-2	96	0.98	1	16
Nc1cccc(-c2nc3ccc(N)cc3s2)c1	93*	124	2.6	0.1	-13
COc1ccccc1/C=C/C(=O)N1CCOCC1	-5	101	1	1.1	-26
Cc1ccc2nc(SCC(=O)N3CCCC3)[nH]c2c1	5	144*	3.2	0.9	115
COc1ccc(CNC(=O)C(=O)NCC2OCCN2S(=O)(=O)c2cccs2)cc1 (stereo not drawn)	-13	106	1.1	1.1	-2
CCOC(=O)Nc1nnc(-c2ccccc2OC)s1	7	98	1.6	0.9	11
COc1cc(OC)cc(C(=O)Nn2c(C)nc3ccccc3c2=O)c1	-4	101	0.49	1	-1
N#CCCN(C1CCCCC1)S(=O)(=O)CCOc1ccccc1	-9	94	1	1.1	-11
O=C(CSc1cccc2cccnc12)N1CCCC1	-3	97	5*	1	-28
Cc1ccc(/C=N/Nc2ccc3ccccc3n2)o1	87*	32	3.2	0.1	183*
CCCn1c(NC(=O)C2CCN(S(=O)(=O)c3cccs3)CC2)nc2ccccc21	-7	84	0.47	1.1	-11
SMILES	FLuc inh counter	STAT1 act	NF-kB neuron act	FLuc stim CS	APP 5'UTR act
Cc1ccc(NC(=S)N2CCC(c3ccccc3)C2)c(Cl)c1 (stereo not drawn)	74*	93	6.5*	0.3	190*
O=C(Nc1ccccn1)c1ccc(Br)c(S(=O)(=O)N2CCCCC2)c1	-6	99	1	1.1	4
O=C(NCCN1CCOCC1)c1cc(-c2ccccc2)on1	-6	110	6.3*	1.1	29
CCOC(=O)C1(CCOc2ccccc2)CCN(Cc2ccc(-n3cccn3)cc2)CC1	-5	92	3.9*	1.1	25
Cc1ccc(S(=O)(=O)N(C)C)cc1NC(=O)[C@H](Cc1ccccc1)N1C(=O)c2ccccc2C1=O	-5	99	1.3	1.1	-11
Cc1cccc(N2CN(Cc3ccco3)CNC2=S)c1C	-3	99	1.2	1	11
COc1ccc(OC)c(NC(=O)NCCc2cccc(Cl)c2)c1	1	104	0.89	1	5
COc1cc(/C=C/c2noc(-c3ccccc3O)n2)cc(OC)c1OC	-5	102	1.3	1	52
O=C(O)c1ccc(Oc2cccc([N+](=O)[O-])c2)cc1C(=O)O	-3	99	4.3*	1	2
Nn1c(SCc2ccccc2)nnc1-c1ccccn1	-1	131*	2	1	36
Cc1cc(NC(=O)/C=C/c2ccccc2Cl)n(-c2nc3ccccc3[nH]2)n1	76*	103	1.3	0.2	74
CC(C)NC(=O)c1cc(-c2cccs2)on1	8	122	4*	0.9	62
O=C(/C=C/c1ccccc1Cl)c1ccc[nH]1	48	87	4.3*	0.5	53
CCOC(=O)c1nnn(CC(=O)N2N=C(c3ccccc3)CC2c2ccccc2)c1C(=O)OCC (stereo not drawn)	-1	98	1.2	1	10
COC(=O)C1=C(C)NC(=O)/C1=C\N(C)C	-6	103	1.4	1.1	13
O=C(Oc1ccc2c(c1)OCC2=O)c1ccccc1	21	101	1.6	0.8	30
CC1N/C(=C\C(=O)c2ccccc2)N(O)C1(C)C (stereo not drawn)	63*	134*	1.8	0.4	91
O=c1sc(Nc2ccccc2)nc2ccsc12	2	137*	2.5	1	66
Cc1cc2nc(-c3ccc(SCC(=O)Nc4ccc(S(=O)(=O)N5CCCC5)cc4)nc3)[nH]c2cc1C	72*	140*	2.9	0.3	153*
COc1ccc(C(=O)/C=C/Nc2cccc(O)c2)cc1	95*	108	14*	0	195*
Cc1ccc(C(=O)/C=C\NCc2ccccc2)cc1	18	130*	1.8	0.8	14
COc1cccc(NC(=O)CSc2nc3c(oc4ccccc43)c(=O)[nH]2)c1	60*	103	1.1	0.4	-5
O/C(=C\c1ccc2ccccc2n1)c1ccc(O)cc1O	83*	96	8.1*	0.2	158*
CCn1c2ccccc2c2cc(NC(=O)c3cccc(OC)c3OC)ccc21	-7	100	1	1.1	19
CCOc1ccc(C(=O)Nc2ccc(NC(=S)NC(=O)CC)cc2)cc1Cl	-4	96	1.3	1	6
SMILES	FLuc inh counter	STAT1 act	NF-kB neuron act	FLuc stim CS	APP 5'UTR act
Cc1ccc(C(=O)O/N=C2\CCCc3ccccc32)cc1	94*	135*	1.6	0.1	-4
COc1ccc2nc(SCC(=O)/C(C#N)=C(\C)N)[nH]c2c1	26	141*	4.1*	0.7	121
CCC(C)Cn1c(C(C)O)nc2ccccc21 (stereo not drawn)	-2	104	0.95	1	6
Cc1ccnc2nc(C(=O)Nc3ccc4c(c3)OCO4)nn12	51*	107	4*	0.5	40
Cc1cccc(-n2ncc3c(NCCCO)ncnc32)c1	53*	141*	3.3	0.5	135*
Cc1ccccc1OCCN1C(=O)C(=O)c2cccc(C)c21	-7	101	1.2	1.1	·
